Among the data in ChEMBL document CHEMBL1123839, “5-Acyl-3-substituted-benzofuran-2(3H)-ones as potential antiinflammatory agents” (1987) are Reduction values, retold here.

Holding throughout (type): functional
Experiment [1] is filed under the species Cavia porcellus. In words: Tested for effect on the production of Lipoxygenase (LO) metabolite, 5,12-diHETE in guinea pig peritoneal polymorphonuclear neutrophils at 30 uM concentration. Summed up: (§1)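 Guinea pig peritoneal PMNs were incubated with [14C]arachidonic acid and stimulated with calcium ionophore A23187. Compounds were tested at 30 μM in 0.1 N NaOH–Krebs Ringer bicarbonate buffer. Radiolabeled cyclooxygenase and lipoxygenase products were identified by HPLC and GC-MS, separated by TLC and quantified by automatic scanning.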

For experiment [2], the species on record is Cavia porcellus. In words: Tested for effect on the production of Lipoxygenase (LO) metabolite, 5-HETE in guinea pig peritoneal polymorphonuclear neutrophils at 30 uM concentration. Summed up:
as §1

Experiment [3] is filed under the species Cavia porcellus. In words: Tested for effect on the production of cyclooxygenase (COX) metabolite, PGE-2 (prostaglandin E2) of arachidonic acid in guinea pig peritoneal polymorphonuclear neutrophils at 30 uM concentration. Summed up: as §1
For experiment [4], the species on record is Cavia porcellus. In words: Tested for effect on the production of cyclooxygenase (COX) metabolite, TXB2 of arachidonic acid in guinea pig peritoneal polymorphonuclear neutrophils at 30 uM concentration. Summed up: as §1
The test system of experiment [5] is Rattus norvegicus. In words: Antiinflammatory activity was assessed by the ability to improve the adjuvant induced arthritis in left secondary lesion in rats at oral doses, 33 mg/kg (volume change in the injected paw measured from day 9 to day 18).
Experiment [6] relates to Rattus norvegicus. Briefly: Antiinflammatory activity was assessed by the ability to improve the adjuvant induced arthritis in right primary lesion in rats at oral doses, 33 mg/kg (volume change in the injected paw measured from day 0 to day 8). Summed up: (§2)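 Female Sprague–Dawley rats (150–170 g), six per group. Arthritis induced by subcutaneous plantar injection of 0.125 mg killed tubercle bacillus in liquid paraffin into the right hind paw. Dosing was 33 mg/kg orally, daily for 14 days, starting the day before adjuvant. Paw volumes were measured by mercury plethysmography every 2–3 days over 18 days. Primary lesion: right paw, days 0–8. Secondary lesions: right and left (uninjected) paws, days 9–18. Areas under the time-course curves were compared with controls by ANOVA.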

In experiment [7] the test system is Rattus norvegicus. Briefly: Ability to improve the adjuvant induced arthritis in right secondary lesion in rats at oral doses, 33 mg/kg. Summed up:
as §2

For experiment [8], the species on record is Rattus norvegicus. Briefly: Antiinflammatory activity was assessed improvement of adjuvant induced arthritis in rats, determined by joint mobility of the paw. Also on record: concentration or dose not given beside the values. Summed up: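 Adjuvant arthritis was induced in female Sprague–Dawley rats (150–170 g, groups of six) by right-hind-paw plantar injection of killed tubercle bacillus in paraffin. Treatment was 33 mg/kg orally, daily for 14 days, starting the day before adjuvant. Joint involvement was scored as the angle through which the hind paws moved easily, given as percent change versus nontreated controls.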

For experiment [9], the species on record is Cavia porcellus. In words: Tested for effect on the production of cyclooxygenase (COX) metabolite, PGF2-alpha (prostaglandin F2-alpha) of arachidonic acid in guinea pig peritoneal polymorphonuclear neutrophils at 30 uM concentration. Summed up:
as §1

`Cc1ccc(C(=O)c2ccc(O)c(C(C)C(=O)O)c2)s1` (stereo not given): the Reduction in experiment [1] is reported as -36%; in [2] it was -69%; in [3], 54%; in experiment [4] it was 82%; in [5], 29%; in [6], 13%. For the same compound, the figures for the Reduction in experiment [7], in experiment [8] and in [9] were 11%, -16% and 49%, respectively.
On to `CCCC(C(=O)O)c1cc(C(=O)c2cccs2)ccc1O` (stereo not given), for which the Reduction is given as -42% in experiment [1]; -33% in experiment [2]; 87% in experiment [3]; 86% in experiment [4]; 52% in experiment [5]; 26% in experiment [6]. Also, the Reduction in experiment [7] is listed as 30%; in experiment [8], 33%; in [9], 50%.
For the compound `CCC(CC)(C(=O)O)c1cc(C(=O)c2cccs2)ccc1OC`, the Reduction is given as 42% in [5], -11% in experiment [6], 16% in [7] and 42% in experiment [8].
On to `Cc1ccc(C(=O)c2ccc3c(c2)C(C)C(=O)O3)s1` (stereo not given), for which the Reduction in [1] was 15%; in experiment [2], -3%; in experiment [3] it was 65%; in [4] it was 86%; in experiment [5], 36%; in [6], 10%. In addition, the Reduction in experiment [7] is given as 19%; in [8], 15%; in [9], 28%.
With `CC(C)(C)c1cc(/C=C2\C(=O)Oc3ccc(C(=O)c4cccs4)cc32)cc(C(C)(C)C)c1O`, the Reduction is -8% in experiment [1]; -11% in experiment [2]; -14% in experiment [3]; 26% in [4]; 8% in [5]; -28% in experiment [6]. The Reduction in [7] is -7%; in [8], 17%; in [9], 6%.
`CCC(C(=O)O)c1cc(C(=O)c2cccs2)ccc1O` (stereo not given): the Reduction was -33% in [1]; 16% in [2]; 92% in experiment [4]; 76% in [5]; 20% in experiment [6]; 64% in experiment [7]. The Reduction in experiment [8] is on record as 60%; in experiment [9] it was 65%.
`O=C(O)/C(=C\c1ccccc1)c1cc(C(=O)c2cccs2)ccc1O`: the Reduction is reported as -15% in experiment [5], 15% in experiment [6], 11% in [7] and 5% in experiment [8].
For the compound `CC(C)(C(=O)O)c1cc(C(=O)c2cccs2)ccc1O`, the Reduction in [1] was -23%; in experiment [2] it was -20%; in [3], 80%; in experiment [4] it was 90%; in [5], 46%; in [6], 4%. In addition, the Reduction in experiment [7] was 20%; in [8], 26%; in experiment [9] it was 55%.
In the case of `CCCCC(C(=O)O)c1cc(C(=O)c2cccs2)ccc1O` (stereo not given), the Reduction in experiment [1] amounted to 60%; in [2] it was 60%; in experiment [3] it was 44%; in [4], 64%; in [5] it was 53%; in experiment [6], 5%. For the same compound, the Reduction was found to be 29% in experiment [7], 14% in experiment [8] and 51% in experiment [9].
As for `COc1ccc(C(=O)c2ccc(O)c(C(C)C(=O)O)c2)cc1` (stereo not given), the Reduction in experiment [1] is -10%; in [2] it was 5%; in experiment [4], 89%; in experiment [5] it was 22%; in experiment [6], 12%; in experiment [7], 31%. The results for the Reduction in experiment [8] and in [9] were 7% and 58%, respectively.
Take `CC1C(=O)Oc2ccc(C(=O)c3ccco3)cc21` (stereo not given): the Reduction in experiment [1] was 3%; in experiment [2], 20%; in [3], 81%; in experiment [4], 81%; in experiment [5], 25%; in experiment [6], -5%. Further, the Reduction is given as 12% in experiment [7] and 2% in [8].
Regarding `CC1(C)C(=O)Oc2ccc(C(=O)c3cccs3)cc21`, the Reduction in experiment [1] was determined as 49%; in experiment [2], 52%; in [3] it was 81%; in experiment [4], 81%; in experiment [5], 50%; in experiment [6] it was 28%. In addition, the Reduction in experiment [7] is on record as 36%; in experiment [8], 44%; in [9], -37%.
Consider `CCCC1C(=O)Oc2ccc(C(=O)c3cccs3)cc21` (stereo not given), for which the Reduction in [1] is 7%; in experiment [2], -2%; in experiment [3], 85%; in experiment [4], 81%; in experiment [5], 67%; in [6], 23%. In addition, the Reduction in [7] came to 41%; in experiment [8], 61%; in experiment [9], 49%.
For the compound `CC(C(=O)O)c1cc(C(=O)c2ccc(F)cc2)ccc1O` (stereo not given), the Reduction in [1] is recorded as -8%; in experiment [2], -1%; in [3], 46%; in experiment [4] it was 74%; in experiment [5] it was 56%; in experiment [6], 22%. In addition, the results for the Reduction in [7], in [8] and in experiment [9] were 32%, 33% and 49%, respectively.
For `CC(C(=O)O)c1cc(C(=O)c2cccs2)ccc1O` (stereo not given), the Reduction in [1] was -84%; in [2] it was -68%; in experiment [3], 76%; in experiment [4], 89%; in [5], 35%; in experiment [6] it was 39%. Moreover, the Reduction in [7] is recorded as 34%; in experiment [8], -15%; in experiment [9], 76%.
In the case of `COc1ccc(C(=O)c2ccc3c(c2)C(C)C(=O)O3)cc1` (stereo not given), the Reduction in experiment [1] is listed as 44%; in experiment [2] it was 50%; in experiment [4] it was 70%; in experiment [5], 22%; in [6] it was -9%; in experiment [7], 5%. The Reduction in experiment [8] was -9%; in experiment [9], 51%.
In the case of `O=C1Oc2ccc(C(=O)c3cccs3)cc2/C1=C/c1ccc(Cl)cc1`, the Reduction was 73% in [1]; 71% in experiment [2]; 77% in experiment [3]; 93% in [4]; -14% in experiment [5]; -5% in experiment [6]. Besides, the Reduction in experiment [7] was -18%; in experiment [8] it was 12%; in experiment [9] it was 69%.
`CCC1C(=O)Oc2ccc(C(=O)c3cccs3)cc21` (stereo not given): the Reduction amounted to 9% in experiment [1]; 20% in experiment [2]; 79% in experiment [3]; 90% in [4]; 81% in experiment [5]; 13% in experiment [6]. Further, the Reduction in experiment [7] worked out at 51%; in experiment [8], 52%; in experiment [9], 62%.
As for `O=C1Cc2cc(C(=O)c3cccs3)ccc2O1`, the Reduction in experiment [1] was -44%; in experiment [2], -33%; in [3], 54%; in [4], 65%; in experiment [5], -35%; in experiment [6], 25%. For the same compound, the Reduction in experiment [7] turned out to be 9%; in experiment [8], 5%; in experiment [9] it was 57%.
Take `O=C(c1ccc(O)c(C(Cc2ccccc2)C(=O)O)c1)c1cccs1` (stereo not given): the Reduction in [5] was determined as 10%; in [6] it was 29%; in [7], 30%; in experiment [8], 6%.
Regarding `CC1C(=O)Oc2ccc(C(=O)c3ccccc3)cc21` (stereo not given), the Reduction is recorded as -10% in experiment [1]; 10% in [2]; 71% in experiment [3]; 82% in experiment [4]; 52% in [5]; 5% in experiment [6]. For the same compound, the Reduction came to 35% in experiment [7], 29% in experiment [8] and 56% in experiment [9].
